According to ChEMBL document CHEMBL4342521 (J Med Chem, 2020):

What was measured:
Assay type in all cases: functional
KM12 = test: Antiproliferative activity against human KM12 cells assessed as reduction in cell viability after 48 hrs by CellTiter-Blue assay; details: KM12, 48 h, read-out: LC50 (the source's name)
How it was run: (§1)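 Cells grown in RPMI1640 with 10% FBS at 37 °C, 5% CO₂. 5,000–10,000 cells/well were pre-incubated overnight, and a time-zero CellTiter-Blue read was taken. Six 10-fold dilutions (top final 10 μM) were applied for 48 h, followed by 0.125 mg/mL CellTiter-Blue for 2–4 h. Resorufin fluorescence was read at ex 560/em 590 nm. […] Triplicates.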

PC-3 = test: Antiproliferative activity against human PC3 cells assessed as reduction in cell viability after 48 hrs by CellTiter-Blue assay; details: PC-3, 48 h, read-out: LC50 (the source's name); how it was run: as §1
NCI-H226 = test: Antiproliferative activity against human NCI-H226 cells assessed as reduction in cell viability after 48 hrs by CellTiter-Blue assay; details: NCI-H226, 48 h, read-out: LC50 (the source's name); how it was run: as §1

Question: Which CC50 (KM12) does the source give for `CCCNNC(=O)/C=C/c1ccc(CNCCc2c(C)[nH]c3ccccc23)cc1.O=C(O)C(F)(F)F` here?
Answer: > 10 µM

Question: And the CC50 (PC-3)?
Answer: > 10 µM

Question: What about the CC50 (NCI-H226) of the same compound?
Answer: 0.46 µM
